Measurements as given in ChEMBL document CHEMBL3792362 (Bioorg Med Chem Lett, 2016).
Each block holds one compound with its values, some of them ahead of it. Active and inactive are the calls of the source. The calls are words filed in the database; no cut-off is given here.

Experiments:
RAW264.7 [1] = assay: Inhibition of LPS/IFN-gamma-induced PGE2 production in mouse RAW264.7 cells at 5 uM after 17 to 20 hrs by enzyme immunoassay relative to control; conditions: RAW264.7, read-out: INH
U-937 [2] = assay: Inhibition of LPS/IFN-gamma-induced PGE2 production in PMA-treated human U937 cells at 5 uM after 17 to 20 hrs by enzyme immunoassay relative to control; conditions: U-937, read-out: INH
U-937 [3] = assay: Inhibition of LPS/IFN-gamma-induced PGE2 production in PMA-treated human U937 cells after 17 to 20 hrs by enzyme immunoassay; assay type: functional, cell-based
Summary of the method: (§1)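 Cells (5 × 10⁵/well) attached 24 h, then stimulated with recombinant IFN-γ 100 U/mL and LPS 2 µg/mL with or without compound (DMSO vehicle, 0.1% final), 17–20 h at 37 °C, 5% CO₂. U937 were first differentiated with 200 nM PMA for 24 h, then serum-free overnight. Supernatant PGE₂ quantified against standard curves; dose-response 0.78–50 µM, means ± SD of three samples.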

[4] = Cytotoxicity against PMA-treated human U937 cells assessed as cell viability at 5 uM by MTT assay relative to control
[5] = Cytotoxicity against mouse RAW264.7 cells assessed as cell viability at 5 uM by MTT assay relative to control
RAW264.7 [6] = assay: Inhibition of LPS/IFN-gamma-induced PGE2 production in mouse RAW264.7 cells after 17 to 20 hrs by enzyme immunoassay; assay type: functional, cell-based; summary of the method: as §1
RAW264.7 [7] = assay: Inhibition of LPS/IFN-gamma-induced nitric oxide production in mouse RAW264.7 cells at 25 uM relative to control; assay type: functional
[8] = Cytotoxicity against PMA-treated human U937 cells assessed as cell viability at 25 uM by MTT assay relative to control; assay type: cell-based, U-937; conditions: read-out: Activity
Summary of the method: (§2)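 After 17–20 h stimulation with 100 U/mL IFN-γ plus 2 µg/mL LPS (±compound, DMSO final 0.1%) at 37 °C, 5% CO₂, supernatant removed; MTT (5 mg/mL stock, 20 µL) added, 4 h at 37 °C; formazan dissolved in DMSO, absorbance at 570 nm. U937 were PMA-differentiated (200 nM, 24 h), then serum-free overnight; RAW264.7 grown in DMEM/10% FBS.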

RAW264.7 [9] = assay: Inhibition of LPS/IFN-gamma-induced PGE2 production in mouse RAW264.7 cells at 25 uM after 17 to 20 hrs by enzyme immunoassay relative to control; assay type: functional; summary of the method: as §1
[10] = Cytotoxicity against mouse RAW264.7 cells assessed as cell viability at 25 uM by MTT assay relative to control; assay type: cell-based; conditions: read-out: Activity; summary of the method: as §2
U-937 [11] = assay: Inhibition of LPS/IFN-gamma-induced PGE2 production in PMA-treated human U937 cells at 25 uM after 17 to 20 hrs by enzyme immunoassay relative to control; assay type: functional; summary of the method: as §1
[12] = target: T1, Prostaglandin G/H synthase 1 (Ovis aries) (UniProt P05979); assay: Inhibition of ovine COX1 at 25 uM by ELISA relative to control
T1 sequence (whole entry): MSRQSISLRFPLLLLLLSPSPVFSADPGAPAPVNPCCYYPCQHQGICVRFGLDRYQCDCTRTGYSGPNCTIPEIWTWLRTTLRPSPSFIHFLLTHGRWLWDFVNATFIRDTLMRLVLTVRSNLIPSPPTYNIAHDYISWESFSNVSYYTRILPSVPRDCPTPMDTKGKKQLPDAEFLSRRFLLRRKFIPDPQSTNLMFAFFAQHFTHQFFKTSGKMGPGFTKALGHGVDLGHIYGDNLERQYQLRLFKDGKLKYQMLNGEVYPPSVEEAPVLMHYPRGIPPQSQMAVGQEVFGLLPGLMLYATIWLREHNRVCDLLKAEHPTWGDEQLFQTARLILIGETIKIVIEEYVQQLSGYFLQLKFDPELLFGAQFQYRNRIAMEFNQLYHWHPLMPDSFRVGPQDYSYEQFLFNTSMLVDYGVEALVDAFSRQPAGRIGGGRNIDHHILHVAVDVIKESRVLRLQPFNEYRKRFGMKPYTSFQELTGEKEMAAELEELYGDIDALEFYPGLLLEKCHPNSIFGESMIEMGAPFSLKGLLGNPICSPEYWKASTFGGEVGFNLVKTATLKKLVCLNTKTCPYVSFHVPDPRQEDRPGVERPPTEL
Summary of the method: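 COX-1 (ovine) inhibition measured with a commercial ovine/human COX inhibitor screening ELISA kit per manufacturer's protocol; prostaglandin concentrations read on a microplate reader and calculated from standard curves.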

[13] = Inhibition of COX in CD1 mouse epidermal cytosolic fractions using [14C]arachidonic acid as substrate assessed as PGE2, PGF2alpha, and PGD2 formation by TLC/liquid scintillation spectrometry method
[14] = Inhibition of COX in CD1 mouse epidermal microsomes using [14C]arachidonic acid as substrate assessed as PGE2, PGF2alpha, and PGD2 formation by TLC/liquid scintillation spectrometry method; design: species or system Skin epidermis

IC50 (U-937 [3]): < 78 nM
IC50 (RAW264.7 [6]): < 0.078 µM
SMILES: CS(=O)(=O)Nc1ccc([N+](=O)[O-])cc1Oc1ccccc1 [NIMESULIDE]
inhibition at 5 µM (RAW264.7 [1]): 66%
inhibition at 5 µM (U-937 [2]): 89%
viability at 5 µM [4]: 100%
viability at 5 µM [5]: 100%

SMILES: CCN(CC)c1ccc(/C=C2\CCC/C(=C\c3ccc(-c4ccc(F)cc4)cc3)C2=O)cc1
inhibition (RAW264.7 [7]): inactive
viability at 25 µM [8]: 100%
inhibition at 25 µM (RAW264.7 [9]): 65%
viability at 25 µM [10]: 94%
inhibition at 25 µM (U-937 [11]): 72%

SMILES: COc1cccc(/C=C2\CCC/C(=C\c3ccc(-c4ccc(F)cc4)cc3)C2=O)c1OC
inhibition (RAW264.7 [7]): inactive
viability at 25 µM [8]: 98%
inhibition at 25 µM (RAW264.7 [9]): 51%
viability at 25 µM [10]: 90%
inhibition at 25 µM (U-937 [11]): 68%

SMILES: COc1cc(/C=C2\CCC/C(=C\c3ccc(C)cc3)C2=O)ccc1O
inhibition at 25 µM (RAW264.7 [7]): 100%
viability at 25 µM [8]: 100%
inhibition at 25 µM (RAW264.7 [9]): 95%
viability at 25 µM [10]: < 50%
inhibition at 25 µM (U-937 [11]): 85%

IC50 (U-937 [3]): 950 nM
inhibition [12]: inactive
IC50 (RAW264.7 [6]): 0.78 µM
SMILES: COc1ccc(/C=C2\CCC/C(=C\c3ccc(O)c(OC)c3)C2=O)cc1
inhibition at 25 µM (RAW264.7 [7]): 100%
viability at 25 µM [8]: 100%
inhibition at 25 µM (RAW264.7 [9]): 96%
viability at 25 µM [10]: < 50%
inhibition at 25 µM (U-937 [11]): 86%

IC50 [13]: 5 µM
IC50 (U-937 [3]): 1880 nM
inhibition [12]: inactive
IC50 [14]: 52 µM
IC50 (RAW264.7 [6]): 16 µM
SMILES: COc1cc(/C=C/C(=O)CC(=O)/C=C/c2ccc(O)c(OC)c2)ccc1O [CURCUMIN]
inhibition at 25 µM (RAW264.7 [7]): 85%
viability at 25 µM [8]: 95%
inhibition at 25 µM (RAW264.7 [9]): 78%
viability at 25 µM [10]: 90%
inhibition at 25 µM (U-937 [11]): 94%

SMILES: O=C1/C(=C/c2ccc(-c3ccc(F)cc3)cc2)CCC/C1=C\c1ccc(Cl)c(Cl)c1
inhibition (RAW264.7 [7]): inactive
viability at 25 µM [8]: 94%
inhibition at 25 µM (RAW264.7 [9]): 59%
viability at 25 µM [10]: 100%
inhibition at 25 µM (U-937 [11]): 76%

IC50 (U-937 [3]): 3440 nM
inhibition [12]: inactive
IC50 (RAW264.7 [6]): 12 µM
SMILES: COc1cccc(/C=C2\CCC/C(=C\c3ccc(C)cc3)C2=O)c1OC
inhibition at 25 µM (RAW264.7 [7]): 95%
viability at 25 µM [8]: 100%
inhibition at 25 µM (RAW264.7 [9]): 83%
inhibition (U-937 [3]): Dose-dependent effect
viability at 25 µM [10]: 100%
inhibition at 25 µM (U-937 [11]): 83%

SMILES: COc1cc(/C=C2\CCC/C(=C\c3ccc(Br)cc3)C2=O)ccc1O
inhibition at 25 µM (RAW264.7 [7]): 100%
viability at 25 µM [8]: 100%
inhibition at 25 µM (RAW264.7 [9]): 96%
viability at 25 µM [10]: < 50%
inhibition at 25 µM (U-937 [11]): 87%

IC50 (U-937 [3]): 1650 nM
inhibition [12]: inactive
IC50 (RAW264.7 [6]): 4.86 µM
SMILES: Cc1ccc(/C=C2\CCC/C(=C\c3ccc(C)o3)C2=O)cc1
inhibition at 25 µM (RAW264.7 [7]): 99%
viability at 25 µM [8]: 98%
inhibition at 25 µM (RAW264.7 [9]): 92%
inhibition (U-937 [3]): Dose-dependent effect
viability at 25 µM [10]: 83%
inhibition at 25 µM (U-937 [11]): 84%

SMILES: COC(=O)[C@@H](N)CCCNC(=N)N[N+](=O)[O-] [L-NAME]
inhibition at 25 µM (RAW264.7 [7]): 53%

SMILES: Cc1ccc(/C=C2\CCC/C(=C\c3ccc(Cl)c(Cl)c3)C2=O)cc1
inhibition at 25 µM (RAW264.7 [7]): 71%
viability at 25 µM [8]: 100%
inhibition at 25 µM (RAW264.7 [9]): 64%
viability at 25 µM [10]: 95%
inhibition at 25 µM (U-937 [11]): 68%

SMILES: CCN(CC)c1ccc(/C=C2\CCC/C(=C\c3ccc(O)c(OC)c3)C2=O)cc1
inhibition at 25 µM (RAW264.7 [7]): 100%
viability at 25 µM [8]: 100%
inhibition at 25 µM (RAW264.7 [9]): 95%
viability at 25 µM [10]: < 50%
inhibition at 25 µM (U-937 [11]): 85%

SMILES: Cc1ccc(/C=C2\CCC/C(=C\c3cccc4ccccc34)C2=O)cc1
inhibition (RAW264.7 [7]): inactive
viability at 25 µM [8]: 94%
inhibition at 25 µM (RAW264.7 [9]): 74%
viability at 25 µM [10]: 100%
inhibition at 25 µM (U-937 [11]): 66%

SMILES: COc1cccc(/C=C2\CCC/C(=C\c3ccc(Cl)c(Cl)c3)C2=O)c1OC
inhibition at 25 µM (RAW264.7 [7]): 90%
viability at 25 µM [8]: 100%
inhibition at 25 µM (RAW264.7 [9]): 73%
viability at 25 µM [10]: 77%
inhibition at 25 µM (U-937 [11]): 58%

IC50 (U-937 [3]): 920 nM
inhibition [12]: inactive
IC50 (RAW264.7 [6]): 1.9 µM
SMILES: COc1cc(/C=C2\CCC/C(=C\c3ccc(O)cc3)C2=O)ccc1O
inhibition at 25 µM (RAW264.7 [7]): 100%
viability at 25 µM [8]: 100%
inhibition at 25 µM (RAW264.7 [9]): 96%
viability at 25 µM [10]: < 50%
inhibition at 25 µM (U-937 [11]): 88%

SMILES: O=C1/C(=C/c2ccc(Br)cc2)CCC/C1=C\c1ccc(-c2ccc(F)cc2)cc1
inhibition (RAW264.7 [7]): inactive
viability at 25 µM [8]: 98%
inhibition at 25 µM (RAW264.7 [9]): 53%
viability at 25 µM [10]: 92%
inhibition at 25 µM (U-937 [11]): 66%
